Several values for one entry are separate records, joined by “and”; a condition that tells them apart may be missing. Identical values can stand only once. Activity calls are given as the source filed them.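 How the source made its calls: active means compounds that push a bacterial single-strand DNA binding protein off labeled DNA, with IC50 up to 50 micromolar; inactive means the rest.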

Chain of Single-stranded DNA-binding protein (Escherichia coli (strain K12)) (P0AGE0 whole entry, looked up): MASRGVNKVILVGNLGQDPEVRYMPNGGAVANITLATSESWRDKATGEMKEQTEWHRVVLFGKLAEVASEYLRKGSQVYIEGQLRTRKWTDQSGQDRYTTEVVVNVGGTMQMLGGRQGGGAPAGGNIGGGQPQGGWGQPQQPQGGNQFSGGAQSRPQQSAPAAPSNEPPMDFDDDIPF

In this test the target is Single-stranded DNA-binding protein (Escherichia coli (strain K12)) (UniProt P0AGE0). Nature of the test: displacement of E. coli SSB from DNA, late-stage follow-up, selectivity assay for HCV NS3 helicase inhibitor project, biochemical, fluorescence polarization (AID 623966). The conditions noted are these: E. coli SSB / Cy5-dT15 DNA. The essentials:
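System: E. coli SSB (ssDNA-binding protein), Cy5-labelled dT15 DNA; quantity: 20 nM E. coli SSB per well, final; dosing: compound dilution series in DMSO; signal: fluorescence polarization of Cy5 label; evaluation: percent displacement and IC50 from dose-response fits; benchmarks: no-enzyme wells and 200 nM dT20 competitor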
`Cc1ccc2nc(-c3ccc4nc(-c5ccc(NCc6ccccc6)cc5)sc4c3)sc2c1S(=O)(=O)O`: the IC50 is 5 µM.

With `Cc1ccc2nc(-c3ccc4nc(-c5ccc(NC(=O)Nc6ccc(F)cc6)cc5)sc4c3)sc2c1S(=O)(=O)O`, the IC50 is 11 µM.

Consider `Cc1ccc2nc(-c3ccc4nc(-c5ccc(NC(=O)Nc6ccc(Cl)cc6)cc5)sc4c3)sc2c1S(=O)(=O)O`, for which the IC50 is 5 µM.

Regarding `Cc1ccc2nc(-c3ccc4nc(-c5ccc(NC(=O)c6c(F)cccc6C(F)(F)F)cc5)sc4c3)sc2c1S(=O)(=O)O`, the IC50 is 13 µM.

Consider `Cc1ccc2nc(-c3ccc(NC(=O)c4ccc(NC(=O)Nc5ccccc5)cc4)cc3)sc2c1S(=O)(=O)O`, for which the concentration for half-maximal inhibition (IC50) was 20 µM.

For `Cc1ccc2nc(-c3ccc4nc(-c5ccc(NC(=O)c6ccc(C(F)(F)F)cc6)cc5)sc4c3)sc2c1S(=O)(=O)O`, the IC50 is 4 µM.

Consider `COc1ccc(C(=O)Nc2ccc(-c3nc4ccc(-c5nc6ccc(C)c(S(=O)(=O)O)c6s5)cc4s3)cc2)cc1`, for which the IC50 was 2 µM.

For `Cc1ccc2nc(-c3ccc(NC(=O)c4ccc(NS(=O)(=O)c5ccccc5)cc4)cc3)sc2c1S(=O)(=O)O`, the IC50 is > 100 µM (inactive).

For `Cc1ccc2nc(-c3ccc(NC(=O)c4ccc(NC(=S)Nc5ccccc5)cc4)cc3)sc2c1S(=O)(=O)O`, the IC50 is 23 µM.

As for `Cc1ccc2nc(-c3ccc(NC(=O)c4ccc(NC(=O)OCC5c6ccccc6-c6ccccc65)cc4)cc3)sc2c1S(=O)(=O)O`, the IC50 is 27 µM.

Molecule `Cc1ccc2nc(-c3ccc4nc(-c5ccc(NC(=O)c6ccc(Cl)cc6)cc5)sc4c3)sc2c1S(=O)(=O)O` registered an IC50 of 46 µM.

As to `Cc1ccc2nc(-c3ccc(NC(=O)c4ccc(NC(=O)c5ccccc5)cc4)cc3)sc2c1S(=O)(=O)O`, the IC50 entry was “inactive”.

Take `Cc1ccc2nc(-c3ccc(NC(=O)c4ccc(NC(=O)c5ccc(C(F)(F)F)cc5)cc4)cc3)sc2c1S(=O)(=O)O`: the IC50 is 23 µM.

Turning to `Cc1ccc2nc(-c3ccc4nc(-c5ccc(NC(=O)c6cccc(C(F)(F)F)c6F)cc5)sc4c3)sc2c1S(=O)(=O)O`, the IC50 result is “inactive”.

As to `Cc1ccc2nc(-c3ccc(NC(=O)c4ccc(NC(=O)c5ccc(N)cc5)cc4)cc3)sc2c1S(=O)(=O)O`, the IC50 is 17 µM.

`Cc1ccc2nc(-c3ccc4nc(-c5ccc(NC(=O)c6ccc(Cl)c(Cl)c6)cc5)sc4c3)sc2c1S(=O)(=O)O`: the IC50 is > 100 µM (inactive).

As to `Cc1ccc2nc(-c3ccc4nc(-c5ccc(NC(=O)c6ccc(N(C)C)cc6)cc5)sc4c3)sc2c1S(=O)(=O)O`, the concentration for half-maximal inhibition (IC50) was 4 µM.

`Cc1ccc2nc(-c3ccc4nc(-c5ccc(NC(=O)c6ccccc6)cc5)sc4c3)sc2c1S(=O)(=O)O`: the IC50 is 4 µM.

For the molecule `Cc1ccc2nc(-c3ccc4nc(-c5ccc(NC(=O)c6ccc7ccccc7c6)cc5)sc4c3)sc2c1S(=O)(=O)O`, the IC50 was 22 µM and 28 µM.

As for `Cc1ccc2nc(-c3ccc4nc(-c5ccc(NC(=O)c6ccccc6C(F)(F)F)cc5)sc4c3)sc2c1S(=O)(=O)O`, the half-maximal inhibitory concentration (IC50) was 13 µM.

As for `Cc1ccc2nc(-c3ccc4nc(-c5ccc(NC(=O)c6ccc(CNC(=O)OCC7c8ccccc8-c8ccccc87)cc6)cc5)sc4c3)sc2c1S(=O)(=O)O`, the IC50 entry was “inactive”.

In the case of `Cc1ccc2nc(-c3ccc4nc(-c5ccc(NC(=O)c6ccc(C(F)(F)F)c(F)c6)cc5)sc4c3)sc2c1S(=O)(=O)O`, the IC50 is 10 µM.

In the case of `COc1ccc(S(=O)(=O)Nc2ccc(-c3nc4ccc(-c5nc6ccc(C)c(S(=O)(=O)O)c6s5)cc4s3)cc2)cc1`, the IC50 is 10 µM.

In the case of `Cc1ccc2nc(-c3ccc4nc(-c5ccc(NC(=O)Nc6ccccc6)cc5)sc4c3)sc2c1S(=O)(=O)O`, the IC50 was 6 µM.

On to `Cc1ccc(C(=O)Nc2ccc(-c3nc4ccc(-c5nc6ccc(C)c(S(=O)(=O)O)c6s5)cc4s3)cc2)cc1`, for which the IC50 is 5 µM.

As to `Cc1ccc2nc(-c3ccc4nc(-c5ccc(NC(=O)c6ccc(NC(=O)OCC7c8ccccc8-c8ccccc87)cc6)cc5)sc4c3)sc2c1S(=O)(=O)O`, the IC50 is > 100 µM (inactive).

Turning to `Cc1ccc(NC(=O)Nc2ccc(-c3nc4ccc(-c5nc6ccc(C)c(S(=O)(=O)O)c6s5)cc4s3)cc2)cc1`, the IC50 was 10 µM.

Consider `Cc1ccc2nc(-c3ccc4nc(-c5ccc(NC(=O)c6ccncc6)cc5)sc4c3)sc2c1S(=O)(=O)O`, for which the IC50 entry was “inactive”.

`Cc1ccc2nc(-c3ccc4nc(-c5ccc(NC(=O)c6cccc7ccccc67)cc5)sc4c3)sc2c1S(=O)(=O)O`: the IC50 was 9 µM.

With `COC(=O)c1ccc(C(=O)Nc2ccc(-c3nc4ccc(-c5nc6ccc(C)c(S(=O)(=O)O)c6s5)cc4s3)cc2)cc1`, the IC50 was 2 µM.

Consider `COc1ccc(NC(=O)Nc2ccc(-c3nc4ccc(-c5nc6ccc(C)c(S(=O)(=O)O)c6s5)cc4s3)cc2)cc1`, for which the IC50 is 4 µM.

With `Cc1ccc2nc(-c3ccc4nc(-c5ccc(NC(=O)c6ccc7nc(-c8ccc(N)cc8)sc7c6)cc5)sc4c3)sc2c1S(=O)(=O)O`, the IC50 was 3 µM.

Consider `CC(=O)Nc1ccc(-c2nc3ccc(-c4nc5ccc(C)c(S(=O)(=O)O)c5s4)cc3s2)cc1`, for which the IC50 was 17 µM.

On to `Cc1ccc2nc(-c3ccc4nc(-c5ccc(NC(=S)Nc6ccccc6)cc5)sc4c3)sc2c1S(=O)(=O)O`, for which the IC50 was 7 µM.

`Cc1ccc2nc(-c3ccc4nc(-c5ccc(NC(=O)c6cc(C(F)(F)F)ccc6F)cc5)sc4c3)sc2c1S(=O)(=O)O`: the IC50 was 12 µM.

As for `Cc1ccc2nc(-c3ccc4nc(-c5ccc(NC(=O)Nc6ccc(C(F)(F)F)cc6)cc5)sc4c3)sc2c1S(=O)(=O)O`, the IC50 was 15 µM.

Consider `Cc1ccc2nc(-c3ccc4nc(-c5ccc(N(C)C(=O)c6ccc7ccccc7c6)cc5)sc4c3)sc2c1S(=O)(=O)O`, for which the IC50 was 9 µM.

As for `Cc1ccc2nc(-c3ccc(NC(=O)c4ccc(NC(=O)c5ccc(NC(=O)OCC6c7ccccc7-c7ccccc76)cc5)cc4)cc3)sc2c1S(=O)(=O)O`, the IC50 was 7 µM.

As to `Cc1ccc2nc(-c3ccc4nc(-c5ccc(NC(=O)c6ccc(N)cc6)cc5)sc4c3)sc2c1S(=O)(=O)O`, the IC50 was 3 µM.

With `Cc1ccc2nc(-c3ccc4nc(-c5ccc(NC(=O)c6cc(F)cc(C(F)(F)F)c6)cc5)sc4c3)sc2c1S(=O)(=O)O`, the IC50 was > 100 µM (inactive).

For the molecule `Cc1ccc2nc(-c3ccc4nc(-c5ccc(NC(=O)c6cc(F)ccc6C(F)(F)F)cc5)sc4c3)sc2c1S(=O)(=O)O`, the IC50 was 14 µM.

Take `Cc1ccc2nc(-c3ccc4nc(-c5ccc(NC(=O)c6ccc(Br)cc6)cc5)sc4c3)sc2c1S(=O)(=O)O`: the IC50 is 27 µM.

On to `Cc1ccc2nc(-c3ccc4nc(-c5ccc(NC(=O)c6ccc7nc(-c8ccc(NC(=O)OCC9c%10ccccc%10-c%10ccccc%109)cc8)sc7c6)cc5)sc4c3)sc2c1S(=O)(=O)O`, for which the IC50 was 5 µM.

Regarding `Cc1ccc2nc(-c3ccc4nc(-c5ccc(NC(=O)c6cccc(C(F)(F)F)c6)cc5)sc4c3)sc2c1S(=O)(=O)O`, the IC50 was > 100 µM (inactive).

`Cc1ccc2nc(-c3ccc4nc(-c5ccc(NC(=O)c6cc(C(F)(F)F)cc(C(F)(F)F)c6)cc5)sc4c3)sc2c1S(=O)(=O)O`: the IC50 is 36 µM.

For the molecule `Cc1ccc2nc(-c3ccc4nc(-c5ccc(NC(=O)c6ccc(C(C)(C)C)cc6)cc5)sc4c3)sc2c1S(=O)(=O)O`, the IC50 was 32 µM.

`Cc1ccc2nc(-c3ccc4nc(-c5ccc(NC(=O)c6cccc(Cl)c6)cc5)sc4c3)sc2c1S(=O)(=O)O`: the IC50 was > 100 µM (inactive).

Consider `Cc1ccc2nc(-c3ccc4nc(-c5ccc(NC(=O)c6cccnc6)cc5)sc4c3)sc2c1S(=O)(=O)O`, for which the IC50 is > 100 µM (inactive).

Regarding `Cc1ccc2nc(-c3ccc4nc(-c5ccc(NC(=O)c6ccc(F)cc6)cc5)sc4c3)sc2c1S(=O)(=O)O`, the IC50 is 14 µM.
